# Key:
# [1] = Half maximal concentration for producing a tonic block in skeletal muscle fibers (block of sodium channel at resting conditions evaluated during infrequent depolarizing pulses); format: functional, tissue-based, Muscle tissue
# Method in brief: (§1)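 Four-pool grease-gap voltage clamp on single skeletal muscle fibers; the central pool held external solution (mM: NaCl 77, choline Cl 38, CaCl2 1.8, KCl 2.5, Na2HPO4 2.15, NaH2PO4 0.85) with drug added. Recordings at 10 °C after 10 min equilibration, holding potential -100 mV, 10-ms test pulses to -20 mV. IC50 for I_Namax block came from a logistic fit of concentration-response data, 3-7 fibers per point, mean ± SEM.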
# [2] = Ratio of IC50 tonic block to IC50 phasic block; format: functional
# [3] = Half maximal concentration for producing a phasic block in skeletal muscle fibers (cumulative sodium current reduction at 10 Hz stimulations frequency); format: functional, tissue-based, Muscle tissue; method in brief: as §1
# [4] = In vitro potential anti-myotonic activity as potency in phasic block in relation to tocainide (tocainide = 1); format: functional
# Method in brief: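 Phasic block was measured at 10 Hz by voltage clamp of skeletal muscle fiber Na+ current at 10 °C, holding potential -100 mV, pulses to -20 mV. The IC50 came from a logistic concentration-response fit, and potency was expressed relative to tocainide (tocainide = 1).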
SMILES,IC50 [1] [µM],IC50 [3] [µM],Ratio [2],Activity [4]
Cc1cccc(C)c1N(C)C(=O)[C@@H]1CCCN1C,286,198,1.4,1.1
Cc1cccc(C)c1NC(=O)[C@@H](C)N [(R)-TOCAINIDE],580,270,2.1,1
Cc1cccc(C)c1N(C)C(=O)[C@H]1CCCN1C,> 500,440,> 1.1,0.6
Cc1cccc(C)c1N(C)C(=O)[C@H]1CCCN1,340,217,1.6,1
Cc1cccc(C)c1NC(=O)[C@H](C)N [S-TOCAINIDE],520,220,2.4,1
Cc1cccc(C)c1NC(=O)[C@H]1CCCN1C,300,100,3,2.7

# The next compounds have a lower IC50 [1] than those just listed; values first:
IC50 [1] [µM],IC50 [3] [µM],SMILES,Ratio [2],Activity [4]
110,13,Cc1cccc(C)c1NC(=O)[C@H]1CCCN1,8.5,21
230,44,Cc1cccc(C)c1NC(=O)[C@@H]1CCCN1,5.2,5
104,67,Cc1cccc(C)c1N(C)C(=O)[C@@H]1CCCN1,1.5,3
106,28,Cc1cccc(C)c1NC(=O)[C@@H]1CCCN1C,3.4,8
